Data published in ChEMBL document CHEMBL5653631, “A Potent and Selective ULK1 Inhibitor Suppresses Autophagy and Sensitizes Cancer Cells to Nutrient Stress” (iScience, 2018).
Blank lines part the entries; values can stand above or below the compound they belong to.

Key:
[1] = biological target: T1, Tyrosine-protein kinase JAK3 (Homo sapiens) (UniProt P52333); test: Inhibition of human recombinant JAK3 at 500 nM in presence of ATP by radiometric assay relative to control
T1 sequence (whole entry): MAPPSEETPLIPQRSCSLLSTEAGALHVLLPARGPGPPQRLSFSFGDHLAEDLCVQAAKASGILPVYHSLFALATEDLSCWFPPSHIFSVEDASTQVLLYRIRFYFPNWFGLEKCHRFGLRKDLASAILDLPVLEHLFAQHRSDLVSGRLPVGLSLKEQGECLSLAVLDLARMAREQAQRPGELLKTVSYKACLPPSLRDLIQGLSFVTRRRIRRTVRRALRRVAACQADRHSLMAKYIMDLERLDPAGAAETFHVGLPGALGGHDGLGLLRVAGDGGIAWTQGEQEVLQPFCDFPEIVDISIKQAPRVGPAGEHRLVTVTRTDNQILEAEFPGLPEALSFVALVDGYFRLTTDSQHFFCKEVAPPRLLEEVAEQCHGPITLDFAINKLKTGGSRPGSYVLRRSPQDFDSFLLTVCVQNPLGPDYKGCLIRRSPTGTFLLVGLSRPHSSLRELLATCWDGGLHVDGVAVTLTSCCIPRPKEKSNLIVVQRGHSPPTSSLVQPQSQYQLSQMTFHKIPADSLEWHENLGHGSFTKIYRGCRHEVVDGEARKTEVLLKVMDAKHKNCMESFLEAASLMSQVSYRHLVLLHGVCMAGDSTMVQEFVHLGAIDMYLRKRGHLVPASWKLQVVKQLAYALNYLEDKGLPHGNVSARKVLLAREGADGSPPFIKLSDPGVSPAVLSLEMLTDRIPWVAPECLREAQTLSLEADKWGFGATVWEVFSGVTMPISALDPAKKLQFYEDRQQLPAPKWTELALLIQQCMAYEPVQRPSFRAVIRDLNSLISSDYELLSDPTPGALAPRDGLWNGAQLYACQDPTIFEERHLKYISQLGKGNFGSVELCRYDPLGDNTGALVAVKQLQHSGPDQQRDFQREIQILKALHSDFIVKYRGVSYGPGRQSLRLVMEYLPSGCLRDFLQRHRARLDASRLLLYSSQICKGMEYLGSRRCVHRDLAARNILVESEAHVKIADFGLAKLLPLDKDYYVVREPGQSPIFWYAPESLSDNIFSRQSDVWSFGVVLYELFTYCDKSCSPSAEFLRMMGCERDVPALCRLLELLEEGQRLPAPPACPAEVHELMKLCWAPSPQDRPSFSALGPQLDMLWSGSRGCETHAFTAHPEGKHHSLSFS

[2] = biological target: T2, Protein kinase C zeta type (Homo sapiens) (UniProt Q05513); test: Inhibition of human recombinant PKCz at 500 nM in presence of ATP by radiometric assay relative to control
T2 sequence (whole entry): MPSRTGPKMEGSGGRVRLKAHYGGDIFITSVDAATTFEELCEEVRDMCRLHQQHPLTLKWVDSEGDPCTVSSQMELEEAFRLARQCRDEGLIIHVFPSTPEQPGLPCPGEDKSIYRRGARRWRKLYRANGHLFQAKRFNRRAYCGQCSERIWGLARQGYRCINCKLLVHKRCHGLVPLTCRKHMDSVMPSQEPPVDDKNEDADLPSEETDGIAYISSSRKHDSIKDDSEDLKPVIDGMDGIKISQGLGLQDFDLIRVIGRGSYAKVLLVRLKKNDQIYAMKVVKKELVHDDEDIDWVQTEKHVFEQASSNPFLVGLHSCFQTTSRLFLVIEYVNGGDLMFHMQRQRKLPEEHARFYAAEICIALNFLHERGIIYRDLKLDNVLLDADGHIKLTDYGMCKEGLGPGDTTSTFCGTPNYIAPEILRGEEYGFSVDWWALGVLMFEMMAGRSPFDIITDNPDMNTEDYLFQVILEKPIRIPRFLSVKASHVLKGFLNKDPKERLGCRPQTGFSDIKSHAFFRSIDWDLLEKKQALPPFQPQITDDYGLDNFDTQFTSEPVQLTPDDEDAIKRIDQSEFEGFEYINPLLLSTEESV

[3] = biological target: T3, Beta-adrenergic receptor kinase 1 (Homo sapiens) (UniProt P25098); test: Inhibition of human recombinant BARK1 at 40 nM related to control ULK1
T3 sequence (whole entry): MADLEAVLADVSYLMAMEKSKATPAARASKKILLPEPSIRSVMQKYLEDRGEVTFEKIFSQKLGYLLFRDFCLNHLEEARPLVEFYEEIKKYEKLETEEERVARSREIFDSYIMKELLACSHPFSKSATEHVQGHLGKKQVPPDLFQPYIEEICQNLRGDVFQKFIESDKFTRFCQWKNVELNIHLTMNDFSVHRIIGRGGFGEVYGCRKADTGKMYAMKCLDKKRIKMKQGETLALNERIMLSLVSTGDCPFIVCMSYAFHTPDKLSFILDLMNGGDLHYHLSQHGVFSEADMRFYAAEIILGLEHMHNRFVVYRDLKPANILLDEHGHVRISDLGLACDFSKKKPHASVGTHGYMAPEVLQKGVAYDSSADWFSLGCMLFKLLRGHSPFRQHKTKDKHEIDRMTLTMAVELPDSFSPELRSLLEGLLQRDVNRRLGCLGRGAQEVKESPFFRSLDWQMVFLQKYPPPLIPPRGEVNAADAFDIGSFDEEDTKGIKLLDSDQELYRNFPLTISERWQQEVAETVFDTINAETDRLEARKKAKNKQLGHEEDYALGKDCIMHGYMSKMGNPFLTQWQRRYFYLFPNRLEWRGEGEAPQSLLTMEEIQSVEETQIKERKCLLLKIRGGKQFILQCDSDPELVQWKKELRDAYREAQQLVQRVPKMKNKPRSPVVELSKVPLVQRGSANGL
In short: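 Radiometric activity assays in a panel of 327 human recombinant kinases, each run in duplicate at one inhibitor concentration. Activity remaining is expressed as percent of vehicle control, and percent inhibition is calculated as 100% minus percent activity remaining.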

[4] = biological target: MAP/microtubule affinity-regulating kinase 3 (Homo sapiens) (UniProt P27448); test: Inhibition of human recombinant MARK3 at 40 nM related to control ULK1
[5] = biological target: Tau-tubulin kinase 1 (Homo sapiens) (UniProt Q5TCY1); test: Inhibition of human recombinant TTBK1 at 15 nM in presence of ATP by radiometric assay relative to control
Sequence of Tau-tubulin kinase 1 (Homo sapiens) (Q5TCY1 whole entry): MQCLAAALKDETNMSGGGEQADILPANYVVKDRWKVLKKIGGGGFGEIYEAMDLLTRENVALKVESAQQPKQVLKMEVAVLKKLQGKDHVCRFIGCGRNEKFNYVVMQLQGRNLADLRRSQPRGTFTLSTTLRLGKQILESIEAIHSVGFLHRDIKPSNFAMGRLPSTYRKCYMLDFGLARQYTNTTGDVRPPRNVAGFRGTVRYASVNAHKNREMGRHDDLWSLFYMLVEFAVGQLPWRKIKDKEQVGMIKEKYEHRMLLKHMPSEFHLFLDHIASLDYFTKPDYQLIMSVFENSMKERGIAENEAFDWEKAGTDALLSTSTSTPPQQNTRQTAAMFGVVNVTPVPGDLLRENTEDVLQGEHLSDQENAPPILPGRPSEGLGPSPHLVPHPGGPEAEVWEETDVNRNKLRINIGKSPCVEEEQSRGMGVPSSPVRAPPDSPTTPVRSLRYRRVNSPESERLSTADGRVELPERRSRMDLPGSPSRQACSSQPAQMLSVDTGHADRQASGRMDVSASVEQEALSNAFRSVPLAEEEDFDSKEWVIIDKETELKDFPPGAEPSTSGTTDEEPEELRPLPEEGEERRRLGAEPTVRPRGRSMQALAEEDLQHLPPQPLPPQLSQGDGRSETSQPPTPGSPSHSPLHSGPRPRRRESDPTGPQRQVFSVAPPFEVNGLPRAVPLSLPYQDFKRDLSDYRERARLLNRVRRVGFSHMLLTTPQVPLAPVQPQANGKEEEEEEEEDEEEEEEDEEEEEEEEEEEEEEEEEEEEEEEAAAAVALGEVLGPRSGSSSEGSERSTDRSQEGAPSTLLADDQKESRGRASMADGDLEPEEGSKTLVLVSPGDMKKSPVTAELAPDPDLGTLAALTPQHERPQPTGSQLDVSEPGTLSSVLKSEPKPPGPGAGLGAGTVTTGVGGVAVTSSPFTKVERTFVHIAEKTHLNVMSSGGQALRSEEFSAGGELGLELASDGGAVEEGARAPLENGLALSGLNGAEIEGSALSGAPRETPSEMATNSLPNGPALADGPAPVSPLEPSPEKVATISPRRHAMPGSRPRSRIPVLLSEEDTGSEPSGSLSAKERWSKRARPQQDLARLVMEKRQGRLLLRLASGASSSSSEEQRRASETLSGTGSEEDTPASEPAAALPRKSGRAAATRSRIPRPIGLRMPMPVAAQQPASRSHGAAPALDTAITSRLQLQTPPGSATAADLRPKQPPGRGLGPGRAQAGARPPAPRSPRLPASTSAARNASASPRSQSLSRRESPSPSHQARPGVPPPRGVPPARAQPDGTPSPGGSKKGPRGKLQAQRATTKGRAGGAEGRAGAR

[6] = biological target: Tyrosine-protein kinase Fer (Homo sapiens) (UniProt P16591); test: Inhibition of human recombinant FER at 15 nM related to control ULK1
Sequence of Tyrosine-protein kinase Fer (Homo sapiens) (P16591 whole entry, looked up): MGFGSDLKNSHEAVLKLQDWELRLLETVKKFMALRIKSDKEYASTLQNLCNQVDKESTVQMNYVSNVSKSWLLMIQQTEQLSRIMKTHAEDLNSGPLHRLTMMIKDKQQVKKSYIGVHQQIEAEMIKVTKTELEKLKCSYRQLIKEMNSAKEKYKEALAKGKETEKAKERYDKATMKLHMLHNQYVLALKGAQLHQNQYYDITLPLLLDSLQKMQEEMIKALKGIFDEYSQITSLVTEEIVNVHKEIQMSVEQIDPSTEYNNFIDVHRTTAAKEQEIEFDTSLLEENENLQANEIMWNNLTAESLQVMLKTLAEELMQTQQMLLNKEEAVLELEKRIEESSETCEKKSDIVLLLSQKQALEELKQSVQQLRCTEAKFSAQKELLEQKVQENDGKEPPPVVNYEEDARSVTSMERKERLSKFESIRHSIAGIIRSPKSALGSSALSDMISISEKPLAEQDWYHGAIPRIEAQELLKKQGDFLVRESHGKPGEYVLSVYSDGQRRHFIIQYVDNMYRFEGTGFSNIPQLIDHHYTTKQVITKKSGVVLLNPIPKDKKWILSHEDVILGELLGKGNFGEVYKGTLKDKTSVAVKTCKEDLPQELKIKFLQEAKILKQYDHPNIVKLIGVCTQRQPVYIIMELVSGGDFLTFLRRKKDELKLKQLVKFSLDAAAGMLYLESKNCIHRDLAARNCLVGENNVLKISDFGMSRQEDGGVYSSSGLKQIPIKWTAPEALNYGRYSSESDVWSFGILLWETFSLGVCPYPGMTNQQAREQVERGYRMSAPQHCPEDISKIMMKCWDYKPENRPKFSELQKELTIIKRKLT

[7] = biological target: Tyrosine-protein kinase JAK1 (Homo sapiens) (UniProt P23458); test: Inhibition of human recombinant JAK1 at 15 nM related to control ULK1
Sequence of Tyrosine-protein kinase JAK1 (Homo sapiens) (P23458 whole entry): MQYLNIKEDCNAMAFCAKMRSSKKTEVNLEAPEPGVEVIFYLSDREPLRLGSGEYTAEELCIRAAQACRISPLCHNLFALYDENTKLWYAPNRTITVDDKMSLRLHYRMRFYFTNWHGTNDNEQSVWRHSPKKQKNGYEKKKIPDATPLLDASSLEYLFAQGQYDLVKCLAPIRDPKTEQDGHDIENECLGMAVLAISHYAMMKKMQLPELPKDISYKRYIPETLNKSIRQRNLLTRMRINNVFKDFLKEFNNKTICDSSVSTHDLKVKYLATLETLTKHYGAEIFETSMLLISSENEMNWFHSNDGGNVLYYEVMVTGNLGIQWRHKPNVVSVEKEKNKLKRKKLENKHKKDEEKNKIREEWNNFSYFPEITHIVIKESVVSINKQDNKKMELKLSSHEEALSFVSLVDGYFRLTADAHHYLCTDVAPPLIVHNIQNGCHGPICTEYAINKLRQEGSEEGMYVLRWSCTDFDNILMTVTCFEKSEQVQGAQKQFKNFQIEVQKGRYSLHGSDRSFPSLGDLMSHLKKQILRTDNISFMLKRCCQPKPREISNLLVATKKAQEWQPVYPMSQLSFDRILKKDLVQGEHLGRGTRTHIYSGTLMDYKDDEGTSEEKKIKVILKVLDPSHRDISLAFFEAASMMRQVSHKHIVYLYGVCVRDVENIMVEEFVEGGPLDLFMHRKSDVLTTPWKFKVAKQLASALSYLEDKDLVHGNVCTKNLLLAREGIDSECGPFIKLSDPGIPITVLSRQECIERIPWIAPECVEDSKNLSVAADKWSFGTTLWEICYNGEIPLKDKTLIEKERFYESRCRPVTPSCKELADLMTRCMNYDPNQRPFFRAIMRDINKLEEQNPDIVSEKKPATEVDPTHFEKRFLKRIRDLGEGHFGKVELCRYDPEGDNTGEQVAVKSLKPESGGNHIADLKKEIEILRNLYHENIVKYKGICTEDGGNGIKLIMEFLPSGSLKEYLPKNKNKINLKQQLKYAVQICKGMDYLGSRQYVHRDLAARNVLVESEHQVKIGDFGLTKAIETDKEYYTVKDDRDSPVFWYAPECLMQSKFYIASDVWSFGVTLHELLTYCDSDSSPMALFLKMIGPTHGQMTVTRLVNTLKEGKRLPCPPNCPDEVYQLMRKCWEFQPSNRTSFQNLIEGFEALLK

[8] = biological target: Receptor-interacting serine/threonine-protein kinase 2 (Homo sapiens) (UniProt O43353); test: Inhibition of human recombinant RIPK2 at 15 nM related to control ULK1
Sequence of Receptor-interacting serine/threonine-protein kinase 2 (Homo sapiens) (O43353 whole entry): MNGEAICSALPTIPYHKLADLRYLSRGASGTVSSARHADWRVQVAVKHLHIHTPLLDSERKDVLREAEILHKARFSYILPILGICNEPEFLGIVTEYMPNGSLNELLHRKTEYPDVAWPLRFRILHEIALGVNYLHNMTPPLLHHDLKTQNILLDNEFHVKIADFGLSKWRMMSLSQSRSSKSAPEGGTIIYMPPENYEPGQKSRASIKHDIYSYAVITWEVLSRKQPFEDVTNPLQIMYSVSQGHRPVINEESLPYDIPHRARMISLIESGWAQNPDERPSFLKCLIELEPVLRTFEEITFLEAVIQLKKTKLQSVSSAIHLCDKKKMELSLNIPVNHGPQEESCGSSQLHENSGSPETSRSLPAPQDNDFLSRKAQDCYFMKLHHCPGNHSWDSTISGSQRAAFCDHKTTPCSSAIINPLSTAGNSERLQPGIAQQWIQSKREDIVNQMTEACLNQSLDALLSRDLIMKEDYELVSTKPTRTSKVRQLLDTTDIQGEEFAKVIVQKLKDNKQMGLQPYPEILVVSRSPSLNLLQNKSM

[9] = biological target: BDNF/NT-3 growth factors receptor (Homo sapiens) (UniProt Q16620); test: Inhibition of human recombinant TRKB at 15 nM related to control ULK1
Sequence of BDNF/NT-3 growth factors receptor (Homo sapiens) (Q16620 32-822 limits assumed): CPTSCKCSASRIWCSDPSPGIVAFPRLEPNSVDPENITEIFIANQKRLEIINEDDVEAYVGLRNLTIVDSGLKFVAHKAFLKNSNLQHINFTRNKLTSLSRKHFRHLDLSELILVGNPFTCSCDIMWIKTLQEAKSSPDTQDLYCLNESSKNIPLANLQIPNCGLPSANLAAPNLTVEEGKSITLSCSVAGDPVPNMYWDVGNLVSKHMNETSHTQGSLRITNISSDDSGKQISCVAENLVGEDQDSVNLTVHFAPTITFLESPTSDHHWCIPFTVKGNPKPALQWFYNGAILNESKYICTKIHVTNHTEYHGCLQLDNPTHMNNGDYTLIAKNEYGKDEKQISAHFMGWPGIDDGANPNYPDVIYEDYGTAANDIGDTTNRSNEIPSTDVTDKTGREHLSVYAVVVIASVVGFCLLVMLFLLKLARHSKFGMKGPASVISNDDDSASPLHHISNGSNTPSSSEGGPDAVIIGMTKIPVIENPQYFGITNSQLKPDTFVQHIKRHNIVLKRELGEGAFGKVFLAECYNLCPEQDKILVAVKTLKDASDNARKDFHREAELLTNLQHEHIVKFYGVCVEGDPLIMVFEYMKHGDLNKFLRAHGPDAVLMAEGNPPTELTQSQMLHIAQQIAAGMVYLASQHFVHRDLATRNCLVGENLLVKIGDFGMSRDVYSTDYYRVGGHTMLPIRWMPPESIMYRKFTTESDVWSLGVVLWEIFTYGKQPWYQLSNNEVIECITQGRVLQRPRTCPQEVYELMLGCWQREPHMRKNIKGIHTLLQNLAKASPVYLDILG

- inhibition [1]: 21%
- inhibition [2]: 0%
Structure (SMILES): CNC(=O)c1ccccc1Oc1nc(Nc2cc(OC)c(OC)c(OC)c2)ncc1Br

- fold change (FC) [3]: 0.04
- fold change (FC) [4]: 0.21
Structure (SMILES): O=C(N[C@@H](C1CC1)C(F)(F)F)c1cc(-c2cnn3cc(-c4ccc(F)cc4)cnc23)cs1

- inhibition [5]: 0%
- fold change (FC) [6]: 0
- fold change (FC) [7]: 0
- fold change (FC) [8]: 0.11
- fold change (FC) [9]: 0
Structure (SMILES): CC(C)[C@H](NC(=O)c1cc(-c2cnn3cc(-c4ccc(OCCN5CCCCC5)cc4)cnc23)cs1)C(F)(F)F
